The values that follow come from ChEMBL document CHEMBL1629686, “Substrate selectivity and a novel role in inhibitor discrimination by residue 237 in the KPC-2 beta-lactamase” (Antimicrob Agents Chemother, 2010).

In data set [1] the test system is Klebsiella pneumoniae. Briefly: Activity of Klebsiella pneumoniae 1534 beta-lactamase KPC-2 T237S mutant by spectrophotometric analysis. In a few lines:
(§1)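 Purified KPC-2 variant enzymes (periplasmic lysate from E. coli, preparative isoelectric focusing). Hydrolysis followed by diode-array spectrophotometry in 10 mM PBS, pH 7.4, room temperature. Enzyme at 10 nM with substrate in molar excess for pseudo-first-order conditions. Vmax and Km came from a nonlinear least-squares Michaelis-Menten fit.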

The subject of data set [2] is Klebsiella pneumoniae. Briefly: Ratio of Kcat/Km for Klebsiella pneumoniae 1534 beta-lactamase KPC-2 T237S mutant by spectrophotometric analysis. In a few lines:
as §1

Data set [3] deals with Klebsiella pneumoniae. The data set is described as follows: Selectivity index, Ratio of Kcat/Km for Klebsiella pneumoniae 1534 beta-lactamase KPC-2 T237S mutant to ratio of Kcat/Km for Klebsiella pneumoniae 1534 beta-lactamase KPC-2 by spectrophotometric analysis. The method in brief: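 Kinetics used purified enzymes in 10 mM PBS, pH 7.4, room temperature, with 10 nM enzyme and substrate in excess. Km and Vmax came from a Michaelis-Menten fit. kcat/Km of the variant was compared with wild type as ΔΔG = −RT ln of the kcat/Km ratio.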

The test system of data set [4] is Klebsiella pneumoniae. The data set is described as follows: Activity of Klebsiella pneumoniae 1534 beta-lactamase KPC-2 T237A mutant by spectrophotometric analysis. The method in brief:
as §1

The subject of data set [5] is Klebsiella pneumoniae. The data set is described as follows: Ratio of Kcat/Km for Klebsiella pneumoniae 1534 beta-lactamase KPC-2 T237E mutant by spectrophotometric analysis. The method in brief: as §1
The test system of data set [6] is Klebsiella pneumoniae. The data set is described as follows: Ratio of Kcat/Km for Klebsiella pneumoniae 1534 beta-lactamase KPC-2 T237A mutant by spectrophotometric analysis. In a few lines:
as §1

Data set [7] relates to Klebsiella pneumoniae. Briefly: Activity of Klebsiella pneumoniae 1534 beta-lactamase KPC-2 T237E mutant by spectrophotometric analysis. In a few lines:
as §1

The subject of data set [8] is Klebsiella pneumoniae. The data set is described as follows: Ratio of Ki for Klebsiella pneumoniae 1534 beta-lactamase KPC-2 T237S mutant to Ki for Klebsiella pneumoniae wild type beta-lactamase KPC-2 by competitive assay. The method in brief:
(§2)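 Direct competition assay at steady state with purified enzyme at 10 nM. Inhibitor was varied from 5 μM to 5 mM, with nitrocefin 100 μM final as reporter substrate. 1/v0 was plotted against [I], and Ki(observed) was taken as y-intercept divided by slope. This was corrected by 1 + [S]/Km(nitrocefin).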

The nature of data set [9]: Inhibition of Klebsiella pneumoniae 1534 beta-lactamase KPC-2 T237S mutant by competitive assay. The method in brief:
as §2

Data set [10] relates to Klebsiella pneumoniae. Briefly: Ratio of Ki for Klebsiella pneumoniae 1534 beta-lactamase KPC-2 T237A mutant to Ki for wild type Klebsiella pneumoniae beta-lactamase KPC-2 by competitive assay.
Data set [11] is described as follows: Inhibition of Klebsiella pneumoniae 1534 beta-lactamase KPC-2 T237A mutant by competitive assay. In a few lines:
as §2

Substrate in data set [12]: CO/N=C(\C(=O)N[C@@H]1C(=O)N2C(C(=O)O)=C(COC(C)=O)CS[C@H]12)c1csc(N)n1
Briefly: (§3) Activity of Klebsiella pneumoniae 1534 beta-lactamase KPC-2 by spectrophotometric analysis. In a few lines: (§4)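 Purified KPC-2 was expressed in E. coli (DH10B or IPTG-induced Origami2 DE3 pLys), released by periplasmic lysis, and purified by preparative isoelectric focusing. It was assayed at 10 nM in 10 mM PBS pH 7.4 at room temperature, with substrate in molar excess for pseudo-first-order conditions. Hydrolysis was read on a diode-array spectrophotometer, and Vmax and Km came from nonlinear least-squares Michaelis-Menten fits.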

Substrate in data set [13]: C[C@@H](O)[C@H]1C(=O)N2C(C(=O)O)=C(SCCNC=N)C[C@H]12
Described as §3. The method in brief:
as §4

Substrate in data set [14]: CCN1CCN(C(=O)N[C@@H](C(=O)N[C@@H]2C(=O)N3[C@@H]2SC(C)(C)[C@@H]3C(=O)O)c2ccccc2)C(=O)C1=O
The description is as §3. In a few lines:
as §4

Substrate in data set [15]: CC(=O)OCC1=C(C(=O)O)N2C(=O)[C@@H](NC(=O)Cc3cccs3)[C@H]2SC1
The data set is described as §3. In a few lines:
as §4

Substrate in data set [16]: O=C(Cc1cccs1)N[C@@H]1C(=O)N2C(C(=O)O)=C(/C=C/c3ccc([N+](=O)[O-])cc3[N+](=O)[O-])CS[C@H]12
The data set is described as §3. In a few lines: as §4

Substrate in data set [17]: CO/N=C(\C(=O)N[C@@H]1C(=O)N2C(C(=O)O)=C(COC(C)=O)CS[C@H]12)c1csc(N)n1
The data set is described as follows: (§5) Ratio of Kcat/Km for Klebsiella pneumoniae 1534 beta-lactamase KPC-2 by spectrophotometric analysis. The method in brief: as §4

Substrate in data set [18]: C[C@@H](O)[C@H]1C(=O)N2C(C(=O)O)=C(SCCNC=N)C[C@H]12
The data set is described as §5. In a few lines: as §4

Substrate in data set [19]: CCN1CCN(C(=O)N[C@@H](C(=O)N[C@@H]2C(=O)N3[C@@H]2SC(C)(C)[C@@H]3C(=O)O)c2ccccc2)C(=O)C1=O
Described as §5. In a few lines: as §4

Substrate in data set [20]: CC(=O)OCC1=C(C(=O)O)N2C(=O)[C@@H](NC(=O)Cc3cccs3)[C@H]2SC1
The description is as §5. In a few lines: as §4

Substrate in data set [21]: O=C(Cc1cccs1)N[C@@H]1C(=O)N2C(C(=O)O)=C(/C=C/c3ccc([N+](=O)[O-])cc3[N+](=O)[O-])CS[C@H]12
The description is as §5. The method in brief: as §4

Consider `O=C(Cc1cccs1)N[C@@H]1C(=O)N2C(C(=O)O)=C(/C=C/c3ccc([N+](=O)[O-])cc3[N+](=O)[O-])CS[C@H]12`, for which the figures for the Km in data set [1], in [4] and in data set [7] were 5 µM, 15 µM and 167 µM, respectively. For the same molecule, the results for the kcat in data set [1], in data set [4] and in data set [7] were 50 s⁻¹, 191 s⁻¹ and 92 s⁻¹, respectively. Also, the kcat/Km in [2] was determined as 1e+07 M⁻¹ s⁻¹; in [5] it was 600000 M⁻¹ s⁻¹; in data set [6] it was 1.3e+07 M⁻¹ s⁻¹. Moreover, in [3], the fold change (FC) was 2.7.
Regarding `O=C(O)[C@H]1/C(=C/CO)O[C@@H]2CC(=O)N21` [CLAVULANIC ACID], the figures for the fold change (FC) in data set [8] and in data set [10] were 1.7 and 5, respectively. The inhibition constant Ki turned out to be 13 µM in data set [9] and 55 µM in [11].

B1: Carbapenem-hydrolyzing beta-lactamase KPC (Klebsiella pneumoniae), Q9F663 (protein)
chain: MSLYRRLVLLSCLSWPLAGFSATALTNLVAEPFAKLEQDFGGSIGVYAMDTGSGATVSYRAEERFPLCSSFKGFLAAAVLARSQQQAGLLDTPIRYGKNALVPWSPISEKYLTTGMTVAELSAAAVQYSDNAAANLLLKELGGPAGLTAFMRSIGDTTFRLDRWELELNSAIPGDARDTSSPRAVTESLQKLTLGSALAAPQRQQFVDWLKGNTTGNHRIRAAVPADWAVGDKTGTCGVYGTANDYAVVWPTGRAPIVLAVYTRAPNKDDKHSEAVIAAAARLALEGLGVNGQ
B1: the Km in data set [12] was determined as 207 µM; in data set [13] it was 19 µM; in data set [14], 15 µM; in data set [15] it was 14 µM; in data set [16], 6 µM. Moreover, the kcat was found to be 142 s⁻¹ in data set [12]; 19 s⁻¹ in [13]; 51 s⁻¹ in [14]; 44 s⁻¹ in data set [15]; 52 s⁻¹ in data set [16]. The kcat/Km in [17] was 700000 M⁻¹ s⁻¹; in data set [18], 1e+06 M⁻¹ s⁻¹; in data set [19] it was 3.4e+06 M⁻¹ s⁻¹; in [20] it was 3.1e+06 M⁻¹ s⁻¹; in data set [21], 8.7e+06 M⁻¹ s⁻¹.

Broadly, the Km is the concentration of substrate that gives half-maximal velocity. The kcat is the maximal rate divided by the concentration of active sites. The kcat/Km is the second-order rate constant that governs catalysis at low substrate concentration. In general, Ki refers to a measure of affinity in units of concentration, obtained from inhibition or displacement. Higher therefore signals lower affinity.
